Compounds with a hit are over-represented: about 1.5% of the library has one in this group of screens.
S1P4 agonist: human S1P4 receptor agonism; activation, % at 4.98 µM; 220,000 compounds, 0.35% hits; S1P4-expressing cell line, agonist reporter assay; AID 1509; O95977; in the data active = activation above about 11%;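 also: 0% = DMSO vehicle and 100% = reference agonist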
Target sequence (O95977 whole entry, looked up): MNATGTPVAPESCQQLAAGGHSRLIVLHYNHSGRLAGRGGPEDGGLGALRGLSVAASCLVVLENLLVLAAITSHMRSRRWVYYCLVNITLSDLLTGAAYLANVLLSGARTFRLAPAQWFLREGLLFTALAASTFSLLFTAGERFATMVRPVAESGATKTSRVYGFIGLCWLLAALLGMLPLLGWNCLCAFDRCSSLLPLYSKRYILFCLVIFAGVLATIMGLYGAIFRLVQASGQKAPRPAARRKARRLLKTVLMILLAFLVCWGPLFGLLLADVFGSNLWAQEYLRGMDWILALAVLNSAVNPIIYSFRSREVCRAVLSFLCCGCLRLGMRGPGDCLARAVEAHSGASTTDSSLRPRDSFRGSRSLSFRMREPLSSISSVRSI
zVAD death inh: L929 zVAD cell death inhibition; L929 zVAD necroptosis rescue, ATP luminescence, 24 h; with zVAD 60 µM; 220,000 compounds, 0.38% hits; viability rescue, % at 10 µM; AID 1377;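 active = activation, scaled between plate controls, above about 75%, limit read from the data; inactive = activation under that limit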;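 also: 0% = zVAD with DMSO and 100% = DMSO alone without zVAD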
Dynein cargo inh: dynein cargo transport inhibition; 3617.4 mouse cells, GR-EGFP nuclear translocation imaging; test concentration mostly 20 µM; stimulated with dexamethasone, 1 µM; active compounds read low; z-score, hits read low; 220,000 compounds, 0.47% hits;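 active = plate z-score of nuclear minus cytoplasmic receptor signal below a set negative limit, without overly bright fluorescence or cell loss, cut at about -3.5 in these data, passing the limit was not always enough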;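 also: z-score of nuclear minus cytoplasmic ring GR-EGFP intensity difference per well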
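medium = tetracycline-free induction medium containing charcoal-stripped FBS | probe or stimulus = dexamethasone, 1.0 µM final | timing = 48 h induction, then 1 h compound, then 30 min agonist, 37 °C | detection = automated 10x imaging of fixed Hoechst-stained cells | read-out basis = nuclear versus cytoplasmic GR-EGFP signal, averaged per well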
S1P4 antag: human S1P4 receptor antagonism; O95977; S1P4-expressing cells, antagonist mode, reporter read-out; inhibition, % at 4.98 µM; 220,000 compounds, 0.26% hits; AID 1510; in the data active = inhibition above about 29%;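 also: 0% = wells stimulated with agonist and 100% = vehicle wells without agonist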
TNF necrop inh: inhibitors of TNF-alpha induced necroptosis in Jurkat FADD-/- cells; Jurkat FADD-/- TNF necroptosis rescue, ATP luminescence, 24 h; 0 = TNF only, 100 = no-TNF cells; activation (protection from cell death), % at 10 µM; 220,000 compounds, 0.068% hits; AID 463075;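 active = activation, meaning protection from cell death, of at least 50% relative to plate controls; inactive = activation below 50%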;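 also: necroptosis triggered by 40 ng/mL TNF-alpha added together with compound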
Tb hexokinase: blocks Trypanosoma brucei hexokinase 1 activity. inhibition, % at 10 µM. 220,000 compounds, 0.11% hits. recombinant TbHK1, G6PDH-coupled NADH A340;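 active = inhibition of 50% or more in the single-dose primary screen; inactive = inhibition below 50%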
Dynein inh conf: dynein cargo transport inhibition, confirmation; shares compounds with Dynein cargo inh; 3617.4 GR-EGFP nuclear translocation imaging, dexamethasone-induced; calls only at 20 µM; 1,000 compounds, 69% hits; AID 463116;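 active = inhibition of receptor movement into the nucleus at or above a set limit in both runs, with normal cell brightness and cell count; inconclusive = limit reached in only one run, brightness and count normal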;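 also: dexamethasone at 1 µM final in well for 30 min; nuclear minus cytoplasmic GR-EGFP mean intensity difference in channel 2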
G6PDH counter: counter-screen for TbHK1 inhibitors: Leuconostoc G6PDH inhibition | inhibition, % at 10 µM | purified G6PDH, NADH absorbance, 1 h | 210 compounds, 7% hits | shares compounds with Tb hexokinase;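 active = at least 50% inhibition in the glucose-6-phosphate dehydrogenase coupled counterscreen; inconclusive = no clear call, values can overlap the other calls; inactive = inhibition below 50%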
TbHK1 confirm: T. brucei hexokinase 1 inhibition, rescreen; recombinant TbHK1, G6PDH-coupled NADH A340 absorbance; 210 compounds, 10% hits; inhibition, % at 10 µM; shares compounds with Tb hexokinase;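 active = inhibition of at least 50% in both of the two screening runs; inconclusive = at least 50% in one run, below 50% in the other; inactive = inhibition below 50% in both runs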;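 also: 0% and 100% set by the maximum and minimum signal control wells on each plate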
S1P4 antag cf: confirmation of human S1P4 receptor antagonists. 520 compounds, 71% hits. inhibition, % at 4.98 µM. shares compounds with S1P4 antag. AID 1524. S1P4-expressing cell line, antagonist mode, reporter read-out; in the data active = inhibition above about 30%
S1P1 antagonist: counter-screen for S1P4 antagonists: antagonists of human S1P1; shares compounds with S1P4 antag; cell-based S1P1 antagonist counterscreen, inhibition; inhibition, % at 4.98 µM; 520 compounds, 37% hits; in the data active = inhibition above about 40%;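 also: receptor stimulated with S1P near its EC80; 0% = agonist stimulated wells and 100% = vehicle only wells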
* hit, by the source's call; i = inactive; u = inconclusive; x = not tested or not shown; + = active, no number.

SMILES	S1P4 agonist	zVAD death inh	Dynein cargo inh	S1P4 antag	TNF necrop inh	Tb hexokinase	Dynein inh conf	S1P4 antag cf	S1P1 antagonist	others
O=C(Nc1ccccc1)c1nnsc1S(=O)c1ccc(Cl)cc1 (configuration not stated)	-3	27	-3.5*	49*	-25	1	+	111*	6
O=C(NCc1cccnc1)/C(=C\c1ccc(-c2ccc(Br)cc2)o1)S(=O)(=O)c1ccccc1	1	-1	-4.6*	52*	-15	-28	+	106*	64*
Cc1cc(C)c2c(=O)n(CC(=O)Nc3ccc(Br)c(C)c3)sc2n1	2	-1	-0.83	-2	-16	51*	x	x	x	G6PDH counter=-6;TbHK1 confirm=42
CC(=O)OC1C2CCC1C([N+]1(C)CCCCC1)CC2 (configuration not stated)	0	-1	-0.58	-5	0	5	x	x	x
Cc1ccc(-c2nc(NC(=O)c3nn(C)cc3[N+](=O)[O-])sc2C)cc1	-8	22	-3.8*	78*	-16	-20	+	115*	-10
Cc1nc2ccsc2c(=O)n1-c1ccc(Cl)cc1	-1	1	-0.68	-21	1	2	x	x	x
CCOc1cc(/C=N/Nc2ccccc2Cl)ccc1OCC(=O)O	1	1	-0.22	-14	3	-11	x	x	x
CCN(CC)c1ccc2cc(-c3nc4ccccc4[nH]3)c(=O)oc2c1	2	29	-5.2*	7	-2	68*	+	x	x	G6PDH counter=111*;TbHK1 confirm=84*
CN(CC(=O)Nc1cccc2ccccc12)C(=O)c1cccc(S(=O)(=O)N(C)C)c1	0	-1	-0.39	6	3	-1	x	x	x
CC(NC(=O)CNC(=O)OCc1ccccc1)C(=O)N1CC(O)CC1C(=O)OCc1ccccc1 (configuration not stated)	-1	0	-1.1	-8	-8	51*	x	x	x	G6PDH counter=-10;TbHK1 confirm=-1
Cc1cccc(CS(=O)(=O)c2nnc([C@H](Cc3ccccc3)NC(=O)OC(C)(C)C)o2)c1	-2	1	-4.9*	88*	-9	-1	i	93*	24
S=C(Nc1ccc2nccnc2c1)N1CCOCC1	1	38	-1.4	-21	0	-16	x	x	x
Cc1ccc2nc3c(cc2c1)CN(Cc1ccco1)C(=NCC1CCCO1)S3 (configuration not stated)	1	1	-0.5	11	-1	-5	x	x	x
CN(c1ccccc1)c1ccc(/C=C/[N+](=O)[O-])cc1	3	-1	-3.6*	55*	1	1	i	119*	66*
O=C(NC(=S)NNS(=O)(=O)c1ccccc1)c1ccc([N+](=O)[O-])cc1	11	0	0.81	2	1	76*	x	x	x	G6PDH counter=-33;TbHK1 confirm=1
CC(C)(C)C(=O)Cn1ncc(Br)c(Br)c1=O	-4	62	-4.4*	64*	-15	6	+	93*	34
Cc1ccc(NC(=O)COC(=O)C2CC2(Cl)Cl)cc1C (configuration not stated)	0	0	1.6	-3	-1	7	x	x	x
C/C(=N\O)C(C)(C)Nc1ccc(Br)cc1	-1	3	0.089	4	19	0	x	x	x
O=C(NCCc1ccc(F)cc1)C1CCCCC1	1	2	0.92	-7	4	0	x	x	x
CCOC(=O)N1C/C(=C\c2ccccc2)C(=O)/C(=C/c2ccccc2)C1	-1	0	-4.9*	43*	-26	-10	+	116*	-24
CCCCc1ccc(/C=C2\C(=O)c3ccccc3C(O)=C2C(=O)OCC)cc1	-1	0	-4.2*	36*	-5	20	+	68*	22
CCOC(=O)COc1ccc(/C=C/[N+](=O)[O-])c(OCC(=O)OCC)c1	-4	13	-4.8*	30*	-22	-8	+	116*	83*
O=C(NCc1cccnc1)/C(=C/c1ccc(-c2cccc(C(F)(F)F)c2)o1)NC(=O)c1ccccc1	2	0	-0.63	-2	-10	-31	x	x	x
CCc1nnc(NC(=O)CN2CCC(O)(c3ccccc3OC)CC2)s1	-2	0	0.44	10	-4	-4	x	x	x
COc1ccccc1CNC(=O)C(NC(=O)c1ccccc1C)C(C)C (configuration not stated)	-1	1	-0.95	14	1	1	x	x	x
SMILES	S1P4 agonist	zVAD death inh	Dynein cargo inh	S1P4 antag	TNF necrop inh	Tb hexokinase	Dynein inh conf	S1P4 antag cf	S1P1 antagonist	others
Cc1ccc(C)c(Oc2ncnc(N)c2[N+](=O)[O-])c1	2	3	-0.17	-8	4	-13	x	x	x
COc1ccc(NC(=O)/C(Cl)=C(/Cl)S(=O)(=O)Cc2ccc(C)cc2)cn1	2	2	-5*	60*	-12	-5	i	116*	89*
CCOC(=O)Cn1cc(/C=C/[N+](=O)[O-])c2ccccc21	-1	-2	0.078	11	-2	-14	x	x	x
COc1ccc(C(=O)C(CN2CCOCC2)c2ccccc2)cc1F (configuration not stated)	-5	54	-4*	33*	-12	-1	+	46*	7
CC(=O)Nc1nonc1NC(C)=O	-1	1	0.54	-5	1	46	x	x	x
Cc1ccc(CN2CCN(/N=C/C(Br)=C\c3ccccc3)CC2)cc1	-1	0	0.97	-27	-1	-19	x	x	x
CC1=NNC(=O)/C1=C\c1cn(-c2ccccc2)nc1-c1ccccc1	2	-2	-3.9*	36*	-14	-17	i	116*	55*
Cc1nnc(SCc2cccc3ccccc23)s1	0	0	-0.17	-4	16	1	x	x	x
O=C1CCCCc2sc(Br)c([N+](=O)[O-])c2N1	-3	49	-6.5*	80*	-30	-21	+	102*	66*
O=c1c(O)cccc2cc(O)c(O)c(O)c12	1	-1	-0.55	4	-6	70*	x	x	x	G6PDH counter=-8;TbHK1 confirm=u
O=C(CCCn1c(SCc2cc(=O)n3cc(Cl)ccc3n2)nc2ccccc2c1=O)NCC1CCCO1 (configuration not stated)	-1	-2	0.87	3	0	-11	x	x	x
